Source: PubChem
TCR-CD3 inh: human TCR-CD3 binding inhibition; TAMRA-labeled TCR probe fluorescence, biochemical; 360,000 tested, 0.37% active; inhibition, % at 9.4 µM; in the data active = inhibition above about 19%;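 also: recombinant mutant TCR 2C K166C tagged with TAMRA read by polarization; 0% = receptor in buffer alone and 100% = receptor with positive control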
ABHD4 inh: inhibits mouse alpha/beta hydrolase domain 4 | inhibition, % at 8.92 µM | purified mABHD4, FP-Rh probe fluorescence polarization | Q8VD66 | AID 720543 | 370,000 tested, 0.54% active;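 active = inhibition exceeding the mean over every tested compound plus 3 SD, cut at about 30% in these data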;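 also: 0% = plate median of compound wells and 100% = S159A mutant with DMSO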
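Test system: mABHD4 protein; Read-out basis: % inhibition; Incubation: 45 min + 60 min at 25 °C; Repeats: single replicate; Technique: fluorescence polarization with parallel and perpendicular emission, 525/598 nm; Compound: 8.92 µM, single dose; Benchmarks: full inhibition S159A mutant plus DMSO, zero as sample-well median.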
SIAE inh: blocks human sialic acid acetylesterase | 370,000 tested, 0.69% active | AID 1053197 | Q9HAT2 | inhibition, % at 9.66 µM | SIAE FP-Rh probe binding, fluorescence polarization;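 active = inhibition above a cutoff: mean of compounds within the control limits plus 3 SD of those, cut at about 17% in these data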;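 also: 0% = plate median of compound wells and 100% = probe without SIAE protein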
Target sequence (Q9HAT2 whole entry, looked up): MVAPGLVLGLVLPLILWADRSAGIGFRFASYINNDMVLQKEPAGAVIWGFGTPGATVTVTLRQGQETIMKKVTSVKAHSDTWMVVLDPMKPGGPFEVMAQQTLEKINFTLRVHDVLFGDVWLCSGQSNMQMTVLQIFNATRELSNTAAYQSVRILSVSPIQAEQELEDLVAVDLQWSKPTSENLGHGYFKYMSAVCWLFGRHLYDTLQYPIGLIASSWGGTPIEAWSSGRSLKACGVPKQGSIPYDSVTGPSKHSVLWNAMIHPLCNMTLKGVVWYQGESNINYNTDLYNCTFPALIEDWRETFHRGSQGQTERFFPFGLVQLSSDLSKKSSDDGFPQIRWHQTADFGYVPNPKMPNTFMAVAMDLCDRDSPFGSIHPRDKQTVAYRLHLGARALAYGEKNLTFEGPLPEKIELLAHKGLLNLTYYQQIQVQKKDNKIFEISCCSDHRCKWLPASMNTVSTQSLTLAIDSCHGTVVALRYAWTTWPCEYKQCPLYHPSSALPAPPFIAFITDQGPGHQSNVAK
PRMT1 FP inh: PRMT1 (human) inhibition, primary screen | recombinant PRMT1, activity-based probe fluorescence polarization | 370,000 tested, 1.3% active | inhibition, % at 2.79 µM | Q99873;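 active = inhibition above about 21% made by adding two undisclosed values, limit read from the data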
HTRA1 inhibitor: inhibitors of human serine peptidase HTRA1 | recombinant HTRA1, FP-rhodamine activity-based probe, fluorescence polarization | inhibition, % at 5.96 µM | 340,000 tested, 0.5% active | AID 504803; in the data active = inhibition above about 36%;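 also: 0% = enzyme with DMSO and 100% = wells lacking enzyme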
An asterisk follows results filed as active; . = no result given; ! = a repeat was not active. Sampled rows, rich in hits. Any-hit rate of the full collection: about 2.5%.

SMILES	TCR-CD3 inh	ABHD4 inh	SIAE inh	PRMT1 FP inh	HTRA1 inhibitor
CCCCOCCCNC(=O)C[C@H]1C(=O)N(CCCOC)C2=CCCCC[C@]21C(=O)OC	.	-3	5	0	.
Cc1nnc(SCC(=O)c2ccc(S(=O)(=O)N3CCOCC3)cc2)n1-c1ccccc1	-4	-6	-2	28*	1
O=C(CSc1nnc(-c2cccs2)o1)Nc1cccc2ccccc12	.	0	-3	5	.
CC(=O)c1ccc(N/C=C\C(=O)c2ccc(C)cc2)cc1	3	-5	-7	-1	-1
O=C(C[C@H]1C[C@H](C(=O)N2CCOCC2)[C@@]2(CCC3CCCC3)c3[nH]c4cc(-c5ccco5)ccc4c3CCN2C1=O)NCc1ccco1	-11	0	0	22*	2
COC(=O)[C@]12C[C@H](CC(=O)NCc3cccc(C(F)(F)F)c3)C(=O)N(CCc3ccc(OC)c(OC)c3)C1=C[C@H](C1CCCC1)O[C@@H]2C	.	-8	-4	-3	.
COC(=O)[C@]12C[C@H](CC(=O)NCCCCc3ccccc3)C(=O)N(Cc3cccc4ccccc34)C1=C[C@H](C(C)(C)C)O[C@@H]2C	.	-12	2	0	.
Fc1ccccc1C1CC(c2ccco2)=Nc2ccccc2S1 (stereo unspecified)	-9	-4	-1	71*	-2
CN1CCN(NC(=O)CN2C(=O)/C(=C/c3c(Cl)cccc3Cl)SC2=S)CC1	-11	-3	-6	22*	-4
CC(=O)O[C@@H]1C=C[C@@H](C#Cc2ccc(C(C)(C)C)cc2)O[C@@H]1COC(=O)NCc1ccccc1	-3	-4	3	2	.
CCn1cc(C(=O)Nc2ncccc2O)c(=O)c2cc(F)c(N3CCN(C(=O)c4ccco4)CC3)cc21	20*	7	4	0	16
Cc1ccc(C)c(NC(=O)C2CCCN2S(=O)(=O)c2cccc3cccnc23)c1 (stereo unspecified)	.	5	-2	-5	.
CCCCCCCCCCOC(=O)Cn1c(COc2ccccc2C)[n+](C)c2ccccc21	.	.	.	.	32
Cc1ccc2c(c1)sc(C)[n+]2CCCS(=O)(=O)[O-]	9	-5	-12	62*	0
CCCCN(C)CCn1c(=S)[nH]c2ccc(N3CCOCC3)cc2c1=O	-7	-4	-5	24*	4
O=C1c2cccc3c([N+](=O)[O-])ccc(c23)C(=O)N1Cc1cccnc1	-8	5	-2	21*	5
O=C(CSc1nnc(-c2cccnc2)n1C1CCCCC1)NC1CCCCCC1	.	5	8	-6	.
O=C(Nc1ccc(Nc2cccnc2)cc1)c1c[nH]c2ccccc12	0	42*	13	8	.
O=[N+]([O-])c1c(Nc2ccc(O)cc2)cc(Cl)c2nonc12	1	25	1	77*	8
CC(=O)Nc1ccc(N/C=C/C(=O)c2ccco2)cc1	-4	4	8	-1	3
N#CC12COC3(CCCCC3C1(C#N)C#N)OC2=N (stereo unspecified)	13	24	10	35*	21
CCC(=O)NC(c1ccc(OC)cc1)c1c(O)ccc2ccccc12 (stereo unspecified)	-3	-11	5	-1	-10
Clc1ccc(N=c2ssnc2Cl)nc1	0	6	3	21*	19
C=CCN(Cc1ccc2c(c1)OCO2)C(C#CC1CC1)C(C)C (stereo unspecified)	.	7	1	0	.
O=C1CC(NCc2ccc(F)cc2)C(=O)N1c1ccccc1 (stereo unspecified)	-1	2	-6	22*	1
SMILES	TCR-CD3 inh	ABHD4 inh	SIAE inh	PRMT1 FP inh	HTRA1 inhibitor
CCCCOc1ccc(N2C(=O)CC(NCc3ccncc3)C2=O)cc1 (stereo unspecified)	-5	-13	-1	15	5
CNC(=O)COC(=O)COc1ccc2c(C)cc(=O)oc2c1	0	2	-4	4	-1
COc1ccccc1C1CC(c2cccs2)=Nc2ccccc2S1 (stereo unspecified)	0	3	11	81*	-14
CCC1CCc2c(sc(NC(=O)c3cnccn3)c2C(N)=O)C1 (stereo unspecified)	-7	7	3	24*	2
O=C(COC(=O)c1ccccc1C(=O)N1CCN(c2ccccc2)CC1)Nc1ccccc1	-1	10	5	22*	0
Cc1[nH]c2ccccc2c1CC(=O)Nc1ccc(N(C)c2cccnc2)c(-c2cccc(Cl)c2)c1	-4	30*	4	2	.
COc1ccc(Oc2c(Cl)cnn(-c3cc(C)cc(C)c3)c2=O)cc1	.	0	-1	-1	.
Cc1ccccc1C(=O)Nc1ccc(-c2nc3ccc(C(=O)c4ccccc4)cc3[nH]2)cc1	67*	-110	-145	2	-112
CC1C/C(=C/c2cccs2)C(=O)/C(=C/c2cccs2)C1 (stereo unspecified)	-6	6	-5	22*	-15
COc1ccc(CN(CCN2CCOCC2)C(=O)c2cccc(F)c2)cc1OC	.	-1	2	4	.
COc1cccc(-c2noc(-c3cccnc3)n2)c1	-6	-1	-3	-1	0
CC(=O)N1CC=C2C(C#N)=C(N)C(C#N)(C#N)C(CCc3ccccc3)C2C1 (stereo unspecified)	7	6	3	6	4
COc1ccc(Oc2coc3cc(OC(=O)c4cccs4)ccc3c2=O)cc1	2	-8	-12	-3	51*
CCOC(=O)c1ccc(S(=O)(=O)Nc2nc3cc(S(=O)(=O)NC4=NCCCCC4)ccc3s2)cc1	-4	-3	-1	41*	-10
COc1ccc(/C=C2/SC(c3ccc(C)cc3)=NC2=O)cc1OC	-7	8	-20	24*	-13
COc1cc(OC)c(NC(=O)CN(C)S(=O)(=O)c2ccc3[nH]c(=O)oc3c2)cc1Cl	20*	8	-2	2	9
O=C(Nc1cccc2ncccc12)c1ccc(-c2ccc(Br)cc2)o1	-2	-4	1	25*	-20
Cn1c(Cc2cccs2)nnc1SCC(=O)Nc1ccc2cn[nH]c2c1	.	-4	1	-1	.
COc1ccc(C(C)(C)C)cc1N1C(=O)[C@@H]2CSCCS(=O)(=O)N2C1=O	2	4	0	-4	.
Cc1nc(N)c(C#N)c(-c2ccc3c(c2)OCO3)c1C	-2	-3	0	4	-2
N#Cc1ccc(OCC(=O)NC2=NCCS2)cc1	2	-1	3	27*	6
S=c1[nH]nc(-c2ccc3ccccc3n2)n1-c1ccc2ncccc2c1	-1	12	-4	21*	2
CCOC(=O)N1CCN(C(=O)C2CCN(C(=O)c3ccccc3C)CC2)CC1	12	-22	-23	91*	-49
Nc1cccc(N2C(=O)c3cccc4c(N)ccc(c34)C2=O)c1	14	19	5	113*	15
CN1C[C@H](C(=O)N[C@]2(C)O[C@@]3(O)[C@@H]4CCCN4C(=O)[C@H](Cc4ccccc4)N3C2=O)CC2c3cccc4[nH]cc(c34)C[C@H]21 (stereo partly specified)	5	5	21*!	11	7
Cc1sc(N)c(C(=O)c2ccccc2)c1C	-5	2	-1	41*	.
O=C(Nc1ccc(N2CCOCC2)cc1)c1ccc2ncsc2c1	-1	-3	2	22*	3
CCOC(=O)N1CCN(S(=O)(=O)c2ccc(C(=O)Nc3nc4ccccc4s3)cc2)CC1	-1	3	0	-2	2
